Screening results as filed in PubChem BioAssay.
procasp3 activ – activators of human procaspase-3 D3A mutant, primary screen, biochemical, absorbance, PC-3 D3A mutant, single concentration. Caspase-3 (Homo sapiens), P42574. recombinant procaspase-3 D3A, Ac-DEVD-pNA absorbance 405 nm. activation, % at 8.5 µM. hit rate 0.11% among 330,000. AID 463141, 2010;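 active means activation above the mean of all tested compounds plus 3 SD, cut at about 21% in these data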;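 further: 0% = DMSO alone and 100% = DMSO wells spiked with extra 5 µM PC-3 D3A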
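Test system: Procaspase-3 D3A mutant; medium: Zinc-free HEPES/NaCl buffer with 0.01% Triton X-100 at pH 7.4; reagent: DEVD-pNA substrate; doses: one concentration, 8.5 µM nominal, 0.8% DMSO; times: 1 h preincubation plus 2 h reaction at 25 °C; signal: Epi-absorbance at 405 nm of released p-nitroaniline, 0 and 120 min; replicates: singlicate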
PME-1 inh – PME-1 inhibitors via competitive probe labeling, primary screen, biochemical, fluorescence polarization, FP-Rh probe, HTS. AID 2130, 2009. Protein phosphatase methylesterase 1 (Homo sapiens), Q9Y570. recombinant PME-1. hit rate 0.53% among 320,000. inhibition, % at 5.9 µM;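 active means inhibition above the campaign mean of all compounds plus 3 SD, cut at about 26% in these data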;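 further: competitive labeling of PME-1 active site by serine hydrolase directed probe; 0% = PME-1 with DMSO and 100% = wells lacking PME-1 enzyme; inhibitors block probe labeling so polarization falls and inhibition rises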
LYPLA1 inh – LYPLA1 inhibitors, primary screen, counter-screen for PME1 inhibitor project, biochemical, fluorescence polarization, FP-Rh probe ABPP; inhibition, % at 5.9 µM; hit rate 0.16% among 320,000; recombinant LYPLA1; Acyl-protein thioesterase 1 (Homo sapiens), O75608; AID 2174, 2009;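 active means inhibition above the mean of all tested compounds plus 3 SD, set per campaign, cut at about 14% in these data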;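 further: inhibitors block serine hydrolase probe labeling of LYPLA1 so polarization falls; 0% = enzyme with DMSO and 100% = wells lacking LYPLA1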
Target sequence (O75608 whole entry, looked up): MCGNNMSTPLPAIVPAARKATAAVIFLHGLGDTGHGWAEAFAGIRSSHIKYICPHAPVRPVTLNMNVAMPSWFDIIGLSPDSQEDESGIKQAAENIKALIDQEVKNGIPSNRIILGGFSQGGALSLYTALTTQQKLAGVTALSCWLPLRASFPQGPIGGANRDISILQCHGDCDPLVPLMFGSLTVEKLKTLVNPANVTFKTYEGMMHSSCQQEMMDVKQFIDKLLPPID
proCasp7 act – procaspase-7 activators, primary screen, counter-screen for procaspase-3 activator project, biochemical, absorbance, HTS, human; Caspase-7 (Homo sapiens), P55210; recombinant procaspase-7, Ac-DEVD-pNA absorbance 405 nm; D23A/D198A/D206A triple mutant, cannot self-cleave; scale: DMSO 0, 5 µM enzyme 100; activation, % at 8.5 µM; hit rate 0.093% among 330,000; AID 463210, 2010;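 active means percent activation above the screen-wide mean plus 3 SD, cut at about 25% in these data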
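Test system: Procaspase-7 triple mutant (PC-7 D3A). Also added: Ac-DEVD-pNA substrate, 400 µM as added. Schedule: 1 h enzyme–compound preincubation and 2 h substrate reaction, both 25 °C. Signal: p-Nitroaniline absorbance at 405 nm, read at 0 and 120 min. Control set: low DMSO alone, high DMSO plus 5 µM PC-7.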
LYPLA2 counter – LYPLA2 inhibitors, primary screen, counter-screen for PME1 inhibitor project, biochemical, fluorescence polarization, FP-Rh probe ABPP. hit rate 0.38% among 320,000. AID 2177, 2009. Acyl-protein thioesterase 2 (Homo sapiens), O95372. recombinant LYPLA2. inhibition, % at 5.9 µM;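 active means inhibition above the screen-wide mean plus 3 SD, limit set per campaign, cut at about 26% in these data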;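 further: 0% = LYPLA2 with DMSO and 100% = wells lacking LYPLA2 enzyme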
Target sequence (O95372 whole entry, looked up): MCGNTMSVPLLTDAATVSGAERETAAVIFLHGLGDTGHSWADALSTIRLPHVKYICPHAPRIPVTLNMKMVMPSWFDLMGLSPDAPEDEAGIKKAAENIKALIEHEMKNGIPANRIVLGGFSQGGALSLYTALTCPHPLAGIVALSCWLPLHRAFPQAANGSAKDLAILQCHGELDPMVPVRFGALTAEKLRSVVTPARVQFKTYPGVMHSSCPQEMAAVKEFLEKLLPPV
Fam108B inh – mouse Fam108B serine hydrolase inhibitors, primary screen, counter-screen for RBBP9 inhibitor project, biochemical, fluorescence polarization. recombinant Fam108B, FP-Rh probe fluorescence polarization. inhibition, % at 9.51 µM. hit rate 0.33% among 300,000;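 active means inhibition above the screen mean inhibition plus 3 SD, computed separately per campaign, cut at about 18% in these data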;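 further: inhibitors lower polarization as less probe binds the enzyme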
PC3 D3A act – procaspase-3 activators, counter-screen for dual procaspase-3/7 activator project, biochemical, absorbance, PC-3 D3A mutant, human. shares compounds with proCasp7 act. recombinant PC-3 D3A, Ac-DEVD-pNA absorbance 405 nm; aspartates 9, 28, 175 changed to alanine; 100% = enzyme control. activation, % at 8.5 µM. 290 tested, under 10 active. AID 493114, 2011;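 active means mean percent activation across triplicates above a set limit taken from the earlier primary procaspase-3 screen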;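 further: 0% = DMSO wells and 100% = DMSO wells with 5 µM added PC-3 D3A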
PC7 dual conf – activation of procaspase-7 enzyme – biochemical, absorbance, human, dual procaspase-3/-7 activator project, confirmation; shares compounds with proCasp7 act; recombinant procaspase-7, Ac-DEVD-pNA absorbance 405 nm; D23A/D198A/D206A mutant that cannot self-cleave; activation, % at 8.5 µM; 290 tested, under 10 active;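 active means mean activation above a set limit carried over from the earlier primary screen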;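 further: 0% = DMSO only and 100% = DMSO with added 5 µM PC-7 enzyme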
* marks the source's active call; other numbers are inactive results. An excerpt weighted towards active compounds, which were near 1% of everything screened.

Cc1ccc([N+](=O)[O-])c(OCCN2CCCCCC2)c1 was read as procasp3 activ -3, PME-1 inh 2, LYPLA1 inh -1, proCasp7 act 15, LYPLA2 counter -1 and Fam108B inh 1.
For O=C(CN1CCC(c2nc3ccccc3s2)CC1)N1CCCCC1 the results were procasp3 activ -4, PME-1 inh 0, LYPLA1 inh 2, proCasp7 act 2, LYPLA2 counter 9 and Fam108B inh -1.
For COc1ccc(-c2nc(-c3ccccn3)ncc2S(C)(=O)=O)cc1 the results were procasp3 activ -2, PME-1 inh -1, LYPLA1 inh -1, proCasp7 act 16, LYPLA2 counter 6 and Fam108B inh -1.
Cc1nnc(NC(=O)c2c(-c3ccccc3)noc2C)s1 was read as procasp3 activ 5, PME-1 inh 3, LYPLA1 inh 2, proCasp7 act 26*, LYPLA2 counter 10, Fam108B inh 2, PC3 D3A act 1 and PC7 dual conf -1.
COc1ccc(C2CC(c3ccccc3)=NN2c2ccc(C(N)=O)cc2)cc1 (stereo not given) was read as procasp3 activ 30*, PME-1 inh 11, LYPLA1 inh -5, proCasp7 act 38*, LYPLA2 counter -1, Fam108B inh 9, PC3 D3A act -29 and PC7 dual conf -36.
For C[C@@H](C(=O)NNC(=O)c1ccc(Cl)cc1)N1C(=O)C2CC=CCC2C1=O (stereo not given in full) the results were procasp3 activ 10 and proCasp7 act -3.
CCOC(=O)c1nc(Nc2cc(Cl)ccc2OC)c2ccccc2n1 was read as procasp3 activ 8, PME-1 inh -9, LYPLA1 inh -6, proCasp7 act 26*, LYPLA2 counter -2, Fam108B inh -4, PC3 D3A act -25 and PC7 dual conf -33.
For CC(=O)Nc1ccc(Cc2ccncc2)cc1 the results were procasp3 activ 3, PME-1 inh 0, LYPLA1 inh -2, proCasp7 act 6, LYPLA2 counter 1 and Fam108B inh 1.
Screening Cc1ccccc1N(C(=O)c1snc(C(N)=O)c1N)C(C(=O)NCc1ccccc1)c1ccc(O)cc1 (stereo not given) returned procasp3 activ -98, PME-1 inh -13, LYPLA1 inh -12, proCasp7 act 40*, LYPLA2 counter -20, Fam108B inh -12, PC3 D3A act -28 and PC7 dual conf -35.
Oc1c(Cl)cc(Cl)cc1/C=N/NC(=S)NC1CC2C=CC1C2 (stereo not given) was read as procasp3 activ 43*, PME-1 inh 11, LYPLA1 inh -1, proCasp7 act 40*, LYPLA2 counter 0, Fam108B inh 14, PC3 D3A act -30 and PC7 dual conf -34.
For COCc1cc(C)nc2sc(C(=O)Nc3ccccc3Br)c(N)c12 the results were procasp3 activ 6, PME-1 inh 10, LYPLA1 inh 0, proCasp7 act 36*, LYPLA2 counter 2, Fam108B inh 4, PC3 D3A act -29 and PC7 dual conf -35.
Screening CC(NCc1ccccc1)c1ccccc1O (stereo not given) returned procasp3 activ 1, PME-1 inh -2, LYPLA1 inh -3, proCasp7 act 28*, LYPLA2 counter -6, Fam108B inh 0, PC3 D3A act 2 and PC7 dual conf 1.
For COc1ccc(CN(C)C(=O)Cc2ccc(OC)c(S(=O)(=O)N3CCOCC3)c2)cc1 the results were procasp3 activ 5, PME-1 inh -6, LYPLA1 inh -2, proCasp7 act 0, LYPLA2 counter 2 and Fam108B inh 2.
Screening Cc1ccc(S(=O)(=O)N2CCN(Cc3csc(C)n3)CC2)cc1 returned procasp3 activ 8, PME-1 inh 9, LYPLA1 inh 2, proCasp7 act 8, LYPLA2 counter 10 and Fam108B inh 1.
Screening c1ccc(N2CC3CCc4ccccc4C3=N2)cc1 (stereo not given) returned procasp3 activ 39*, PME-1 inh 3, LYPLA1 inh 4, proCasp7 act 72*, LYPLA2 counter 8, Fam108B inh 2, PC3 D3A act -30 and PC7 dual conf -35.
Screening COCc1cc(C)nc2sc(C(=O)Nc3ccccc3C)c(N)c12 returned procasp3 activ 0, PME-1 inh -1, LYPLA1 inh 0, proCasp7 act -3, LYPLA2 counter 3 and Fam108B inh 5.
Screening N#Cc1c(N)n(C2CCCCC2)c2nc3ccccc3nc12 returned procasp3 activ 13, PME-1 inh 0, LYPLA1 inh -4, proCasp7 act 62*, LYPLA2 counter -8, Fam108B inh -3, PC3 D3A act -29 and PC7 dual conf -36.
For COC(=O)C1C(O)=C(C=Nc2ccccc2)C(=O)CC1(C)C (stereo not given) the results were procasp3 activ 4, PME-1 inh -6, LYPLA1 inh -2, proCasp7 act 6, LYPLA2 counter 4 and Fam108B inh -5.
Screening Cc1cc(N/N=C/c2ccc(N(C)C)cc2)nc(NCc2ccccc2)n1 returned procasp3 activ 57*, PME-1 inh 17, LYPLA1 inh 2, proCasp7 act 32*, LYPLA2 counter 6, Fam108B inh 4, PC3 D3A act -28 and PC7 dual conf -27.
Cc1cc(Nc2ccccc2)nc(NCc2ccccc2)n1 was read as procasp3 activ 5, PME-1 inh 7, LYPLA1 inh -4, proCasp7 act -4, LYPLA2 counter 2 and Fam108B inh 3.
